For data set [1], the species on record is Rattus norvegicus. The data set can be described thus: (§1) Duration of action in rat. Type of data set: functional. In outline: (§2)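 Anesthetized (urethane) male Sprague-Dawley rats (300–400 g), kept at 37 °C rectal temperature. Anterior prostate attached to a force transducer at 2 g resting tension. Pretreatment: atropine and propranolol (1 mg/kg each). Contractions were evoked by agonist (phenylephrine 10 μg/kg or (R)-A-61603 30 ng/kg), given 5 min after antagonist and then every 30 min for up to 4 h.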

The species entered for data set [2] is Rattus norvegicus. Kind of data set: Antagonistic activity against norepinephrine induced contractions in rat aorta. It is filed as functional.
For data set [3], the species on record is Canis familiaris. The data set can be described thus: Potency to inhibit phenylephrine stimulated intraurethral pressure in dog. It is filed as functional, Canis lupus familiaris, Urethra. The essentials: (§3)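 Male mongrel dogs (9–14 kg), pentobarbital-anesthetized (35 mg/kg iv plus 4–5 mg/kg/h infusion), ventilated, with femoral catheters. Control iv bolus phenylephrine dose–response curves for intraurethral and diastolic pressure, repeated after successive iv antagonist doses (30, 100, 300). Kb by Arunlakshana–Schild analysis.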

For data set [4], the species on record is Rattus norvegicus. Kind of data set: Dose required to produce 50% inhibition of phenylephrine induced diastolic blood pressure in rat. It is filed as functional, Artery.
For data set [5], the species on record is Rattus norvegicus. Kind of data set: Dose required to produce 50% inhibition of phenylephrine induced contractile response in situ rat prostate. It is filed as functional, Prostate gland. In outline: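 Male Sprague-Dawley rats (300–400 g), urethane-anesthetized, held at 37 °C rectal, pretreated with atropine and propranolol (1 mg/kg each). Anterior prostate on a force transducer at 2 g resting tension; phenylephrine challenge 10 μg/kg. For AD50, rising noncumulative antagonist doses were given every 20 min, with agonist 5 min after each. For duration, agonist was given 5 min after antagonist, then every 30 min for up to 4 h.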

The species named for data set [6] is Canis familiaris. The data set can be described thus: Potency to inhibi phenylephrine stimulated diastolic blood pressure in dog. It is filed as functional, Canis lupus familiaris, Artery. The essentials: as §3
The species entered for the next data set is Homo sapiens. The data set can be described thus: Antagonism against phenylephrine induced contractions in isolated prostate tissue of human. Type of data set: functional. As to conditions: Prostate gland.
Data set [7] deals with T1, Adrenergic receptor alpha-1 (Rattus norvegicus, UniProt P15823+P23944+P43140).
T1 sequence (P15823 whole entry): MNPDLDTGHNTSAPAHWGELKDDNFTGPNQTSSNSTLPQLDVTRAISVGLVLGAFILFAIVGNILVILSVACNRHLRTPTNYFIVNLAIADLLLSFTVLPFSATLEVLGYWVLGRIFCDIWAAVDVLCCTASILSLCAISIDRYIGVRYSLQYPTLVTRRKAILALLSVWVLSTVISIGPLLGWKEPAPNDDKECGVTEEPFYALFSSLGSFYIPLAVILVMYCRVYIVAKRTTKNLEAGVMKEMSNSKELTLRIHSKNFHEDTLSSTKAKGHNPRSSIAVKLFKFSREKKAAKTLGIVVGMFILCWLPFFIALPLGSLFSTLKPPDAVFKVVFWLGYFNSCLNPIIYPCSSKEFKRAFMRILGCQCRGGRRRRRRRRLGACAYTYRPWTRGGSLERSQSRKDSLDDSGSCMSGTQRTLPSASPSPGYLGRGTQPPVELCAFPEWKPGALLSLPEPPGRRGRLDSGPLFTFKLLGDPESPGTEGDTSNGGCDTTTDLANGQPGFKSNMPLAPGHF
T1 sequence (P23944 whole entry): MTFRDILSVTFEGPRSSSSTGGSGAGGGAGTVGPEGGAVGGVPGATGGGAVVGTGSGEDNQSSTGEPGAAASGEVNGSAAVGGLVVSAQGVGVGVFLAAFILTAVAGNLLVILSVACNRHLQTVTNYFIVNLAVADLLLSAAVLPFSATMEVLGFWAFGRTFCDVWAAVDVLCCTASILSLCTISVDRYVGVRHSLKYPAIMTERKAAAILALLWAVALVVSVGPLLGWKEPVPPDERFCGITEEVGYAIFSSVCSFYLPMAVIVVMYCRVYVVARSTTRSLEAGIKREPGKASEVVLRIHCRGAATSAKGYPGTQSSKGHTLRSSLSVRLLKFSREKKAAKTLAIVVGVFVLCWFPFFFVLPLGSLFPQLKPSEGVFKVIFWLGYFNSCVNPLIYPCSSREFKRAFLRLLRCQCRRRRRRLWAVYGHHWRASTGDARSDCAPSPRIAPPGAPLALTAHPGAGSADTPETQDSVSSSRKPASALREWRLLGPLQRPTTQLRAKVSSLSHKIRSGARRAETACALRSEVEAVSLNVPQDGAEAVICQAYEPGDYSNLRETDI
T1 sequence (P43140 whole entry): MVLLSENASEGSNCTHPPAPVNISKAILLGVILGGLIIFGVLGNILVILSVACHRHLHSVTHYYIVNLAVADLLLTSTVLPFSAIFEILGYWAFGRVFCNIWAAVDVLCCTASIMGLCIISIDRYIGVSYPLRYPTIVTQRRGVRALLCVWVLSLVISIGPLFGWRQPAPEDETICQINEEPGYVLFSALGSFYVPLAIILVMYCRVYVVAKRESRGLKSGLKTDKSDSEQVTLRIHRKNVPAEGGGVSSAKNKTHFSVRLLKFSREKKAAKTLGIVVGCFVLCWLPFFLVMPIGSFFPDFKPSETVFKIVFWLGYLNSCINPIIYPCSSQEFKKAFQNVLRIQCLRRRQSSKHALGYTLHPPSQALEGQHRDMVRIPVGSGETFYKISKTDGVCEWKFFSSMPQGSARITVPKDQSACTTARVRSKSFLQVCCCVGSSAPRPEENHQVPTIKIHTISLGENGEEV
Kind of data set: In vitro binding affinity against Alpha-1A adrenergic receptor in isolated prostate tissue of rat. Type of data set: tissue-based, Prostate gland.

Data set [8] is filed under the species Rattus norvegicus. The data set is described as §1. Conditions: in vivo. It is filed as ADME, organism-based. In outline: as §2
The species entered for data set [9] is Canis familiaris. The data set can be described thus: Antagonism against phenylephrine induced contractions in isolated prostate tissue of dog. It is filed as functional, Canis lupus familiaris, Prostate gland. The essentials:
(§4)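 Isolated prostate strips (rat or dog) contracted with phenylephrine as agonist. Antagonist potency is expressed as Kb, derived from the shift in the agonist response by a previously published method.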

Data set [10] has as its target Adrenergic receptor alpha-1 (Rattus norvegicus) (UniProt P15823+P23944+P43140). The data set can be described thus: Antagonistic activity against Alpha-1 adrenergic receptor in rat prostate tissue using A61603 as agonist. Type of data set: functional, tissue-based. As to conditions: Prostate gland.
The species entered for data set [11] is Canis familiaris. Kind of data set: Potency to inhibit phenylephrine stimulated diastolic blood pressure in dog. It is filed as functional, Canis lupus familiaris, Artery. The essentials: as §3
The species entered for data set [12] is Rattus norvegicus. Kind of data set: Antagonism against phenylephrine induced contractions in isolated prostate tissue of rat. Type of data set: functional, Prostate gland. In outline:
as §4

The species named for data set [13] is Rattus norvegicus. Kind of data set: Antagonistic activity against norepinephrine induced contractions in rat vas deferens. It is filed as functional.

Where only a bound is given, the exact number is not on record here.

`COc1cc2nc(N3CCN(C(=O)C4CCCO4)CC3)nc(N)c2cc1OC` (stereo not drawn) [TERAZOSIN] had a Duration of action in the data set filed under Rattus norvegicus [1] of more than 4 h. Besides, the Kb in the data set filed under Rattus norvegicus [2] is 19 nM; in the data set listed under Canis familiaris [3] it was 16.4 µg/kg; in the data set listed under Canis familiaris [6], 15.7 µg/kg. In addition, the results for the AD50 in the data set listed under Rattus norvegicus [4] and in the data set filed under Rattus norvegicus [5] were 0.065 mg/kg and 0.052 mg/kg, respectively.

For the compound `CCC1=C(C(N)=O)C(c2ccc(F)c(F)c2)N(C(=O)NCCCN2CCC(C(=O)OC)(c3ccccc3)CC2)C(=O)N1` (stereo not drawn), the Kb in the data set listed under Homo sapiens is 0.39 nM; in the data set listed under Rattus norvegicus [2], more than 1000 nM; in the data set listed under Canis familiaris [3], 4.2 µg/kg; in the data set listed under Canis familiaris [9], 3.7 nM; in data set [10], 0.3 nM; in the data set listed under Canis familiaris [11], 187 µg/kg. Also, the Kb in the data set listed under Rattus norvegicus [12] was determined as 1 nM; in the data set filed under Rattus norvegicus [13], 2.5 nM. In addition, the Ki – broadly, a measure of affinity in units of concentration, obtained from inhibition or displacement – in data set [7] was 0.27 nM. Also, the Duration of action in the data set filed under Rattus norvegicus [8] was more than 4 h. The figures for the AD50 in the data set filed under Rattus norvegicus [4] and in the data set listed under Rattus norvegicus [5] were more than 3 mg/kg and 0.02 mg/kg, respectively.

The record behind these values is ChEMBL document CHEMBL1132476, “Design and synthesis of novel alpha(1)(a) adrenoceptor-selective antagonists. 1. Structure-activity relationship in dihydropyrimidinones” (J Med Chem, 1999).
